In ChEMBL document CHEMBL3351568, “2-Aminobenzoxazole ligands of the hepatitis C virus internal ribosome entry site” (Bioorg Med Chem Lett, 2014):

The molecules below were run against Internal ribosome entry site (IRES) (assay: Binding affinity to HCV cyanine dye-labeled IRES subdomain 2a RNA by FRET assay in presence of tRNA).
Set-up: species or system Hepacivirus hominis
Method in brief: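 IRES subdomain IIa RNA target binding by FRET, following a previously described method. Compounds were titrated in triplicate experiments, and the data were averaged. EC50 came from fitting a single-site binding dose-response curve to the averaged data.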

Row | Compound | EC50
1 | CN(C)CCCNc1ccc2nc(NCCCN(C)C)oc2c1 | 63 µM
2 | CN(CCC(=O)N(C)C)Cc1cccc2nc(N)oc12 | 600 µM
3 | Nc1ccc2nc(NCCCN3CCCCC3)oc2c1 | 47 µM
4 | CN(C)CCNc1nc2ccc(N)cc2o1 | 500 µM
5 | CN(C)CCCNc1nc2ccccc2o1 | 110 µM
6 | Nc1ccc2nc(NCCN3CCCCC3)oc2c1 | 88 µM

Results, then the molecule that gave them:

Row | EC50 | Compound
7 | 27 µM | Nc1nc2ccc(NCc3ccccc3)cc2o1
8 | 31 µM | CN(C)CCCNc1nc2cccc(N)c2o1
9 | 43 µM | Nc1ccc2nc(NCCCN3CCOCC3)oc2c1
10 | 52 µM | CN(C)CCCNc1nc2cc(N)ccc2o1
11 | 190 µM | CN(C)CCN(C)Cc1cccc2nc(N)oc12
12 | 25 µM | CN(C)CCCNc1ccc2nc(N)oc2c1
13 | 90 µM | Nc1nc2ccc(Nc3ccccc3)cc2o1
14 | 120 µM | CN(C)CCCNc1nc2ccc(N)cc2o1
